Measured values reported in ChEMBL document CHEMBL1150246, “Synthesis and activity of tetrapeptidic HTLV-I protease inhibitors possessing different P3-cap moieties” (Bioorg Med Chem, 2008).
Starred links: 1 amine or outer side, 2 acyl side, 3 side chain; linkers in the order of their positions; H or OH if unused. Non-standard residues stand in square brackets, D forms with d. Residues, ends and D or L forms follow the SMILES beside them. X1 = O=C([C@@H](O)[C@H](Cc1ccccc1)N[*:1])[*:2]

Tests used:
[1] = test system: Human immunodeficiency virus; assay: Inhibition of HIV protease at 50 nM
[2] = biological target: T1, Protease (Human T-lymphotropic virus 1, UniProt Q82323); assay: Inhibition of HTLV1 protease1; set-up: species or system Human T-cell leukemia virus type I
T1 sequence (Q82323 whole entry): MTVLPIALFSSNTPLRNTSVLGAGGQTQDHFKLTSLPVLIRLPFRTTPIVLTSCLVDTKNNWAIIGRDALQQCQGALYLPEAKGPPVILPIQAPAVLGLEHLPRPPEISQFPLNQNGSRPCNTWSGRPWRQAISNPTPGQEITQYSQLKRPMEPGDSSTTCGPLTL
Method in brief: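 HTLV-I protease L40I mutant, which blocks autolysis and improves stability. Inhibition reported as IC50 with SEM in nM. Remaining assay steps follow an earlier published procedure.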

Structure (SMILES): CC(C)CNC(=O)[C@H]1N(C(=O)[C@@H](O)[C@H](Cc2ccccc2)NC(=O)[C@@H](NC(=O)[C@@H](NC(=O)CC(C)(C)C)c2ccccc2)C(C)(C)C)CSC1(C)C
- inhibition [1]: > 99%
- IC50 [2]: 83.3 nM

Structure (SMILES): CC(=O)N[C@H](C(=O)N[C@H](C(=O)N[C@@H](Cc1ccccc1)[C@H](O)C(=O)N1CSC(C)(C)[C@H]1C(=O)NCC(C)C)C(C)(C)C)c1ccccc1
- inhibition [1]: > 99%
- IC50 [2]: 107 nM

Structure (SMILES): CC(C)CNC(=O)[C@H]1N(C(=O)[C@@H](O)[C@H](Cc2ccccc2)NC(=O)[C@@H](NC(=O)[C@@H](NC(=O)C(C)(C)C)c2ccccc2)C(C)(C)C)CSC1(C)C
- inhibition [1]: > 99%
- IC50 [2]: 82.8 nM

Structure (SMILES): CC(C)CNC(=O)[C@H]1N(C(=O)[C@@H](O)[C@H](Cc2ccccc2)NC(=O)[C@@H](NC(=O)[C@@H](NC(=O)C2CC2)c2ccccc2)C(C)(C)C)CSC1(C)C
- inhibition [1]: > 99%
- IC50 [2]: 96.9 nM

Structure (SMILES): CCCCC(=O)N[C@H](C(=O)N[C@H](C(=O)N[C@@H](Cc1ccccc1)[C@H](O)C(=O)N1CSC(C)(C)[C@H]1C(=O)NCC(C)C)C(C)(C)C)c1ccccc1
- inhibition [1]: > 99%
- IC50 [2]: 92 nM

Structure (SMILES): CCC(=O)N[C@H](C(=O)N[C@H](C(=O)N[C@@H](Cc1ccccc1)[C@H](O)C(=O)N1CSC(C)(C)[C@H]1C(=O)NCC(C)C)C(C)(C)C)c1ccccc1
- inhibition [1]: > 99%
- IC50 [2]: 105 nM

Structure (SMILES): CCC(C)CC(=O)N[C@H](C(=O)N[C@H](C(=O)N[C@@H](Cc1ccccc1)[C@H](O)C(=O)N1CSC(C)(C)[C@H]1C(=O)NCC(C)C)C(C)(C)C)c1ccccc1 (stereo not given in full)
- inhibition [1]: > 99%
- IC50 [2]: 88.2 nM

Structure (SMILES): CC(C)CNC(=O)[C@H]1N(C(=O)[C@@H](O)[C@H](Cc2ccccc2)NC(=O)[C@@H](NC(=O)[C@@H](NC(=O)c2ccccc2)c2ccccc2)C(C)(C)C)CSC1(C)C
- inhibition [1]: > 99%
- IC50 [2]: 79.2 nM

Structure (SMILES): CC(C)CCC(=O)N[C@H](C(=O)N[C@H](C(=O)N[C@@H](Cc1ccccc1)[C@H](O)C(=O)N1CSC(C)(C)[C@H]1C(=O)NCC(C)C)C(C)(C)C)c1ccccc1
- inhibition [1]: > 99%
- IC50 [2]: 96.5 nM

Structure (SMILES): CCCC(=O)N[C@H](C(=O)N[C@H](C(=O)N[C@@H](Cc1ccccc1)[C@H](O)C(=O)N1CSC(C)(C)[C@H]1C(=O)NCC(C)C)C(C)(C)C)c1ccccc1
- inhibition [1]: > 99%
- IC50 [2]: 104 nM

Structure (SMILES): CSCC[C@H](NC(=O)[C@@H](NC(=O)[C@@H]1CCCN1C(=O)[C@@H](O)[C@H](Cc1ccccc1)NC(=O)[C@@H](NC(=O)[C@H](CCC(N)=O)NC(=O)[C@@H]1CCCN1)C(C)C)C(C)C)C(=O)N[C@@H](Cc1cnc[nH]1)C(=O)O (H-PQV[X1]PVMH-OH)
- IC50 [2]: 159 nM

Structure (SMILES): CCCC(C)C(=O)N[C@H](C(=O)N[C@H](C(=O)N[C@@H](Cc1ccccc1)[C@H](O)C(=O)N1CSC(C)(C)[C@H]1C(=O)NCC(C)C)C(C)(C)C)c1ccccc1 (stereo not given in full)
- inhibition [1]: > 99%
- IC50 [2]: 84.2 nM

Structure (SMILES): CC(C)CNC(=O)[C@H]1N(C(=O)[C@@H](O)[C@H](Cc2ccccc2)NC(=O)[C@@H](NC(=O)[C@@H](NC(=O)C(C)C)c2ccccc2)C(C)(C)C)CSC1(C)C
- inhibition [1]: > 99%
- IC50 [2]: 93.5 nM

Structure (SMILES): CCC(C)(C)C(=O)N[C@H](C(=O)N[C@H](C(=O)N[C@@H](Cc1ccccc1)[C@H](O)C(=O)N1CSC(C)(C)[C@H]1C(=O)NCC(C)C)C(C)(C)C)c1ccccc1
- inhibition [1]: > 99%
- IC50 [2]: 80.4 nM

Structure (SMILES): CC(C)CNC(=O)[C@H]1N(C(=O)[C@@H](O)[C@H](Cc2ccccc2)NC(=O)[C@@H](NC(=O)[C@@H](NC(=O)CCc2ccccc2)c2ccccc2)C(C)(C)C)CSC1(C)C
- inhibition [1]: > 99%
- IC50 [2]: 105 nM

Structure (SMILES): CC(C)CNC(=O)[C@H]1N(C(=O)[C@@H](O)[C@H](Cc2ccccc2)NC(=O)[C@@H](NC(=O)[C@@H](N)c2ccccc2)C(C)(C)C)CSC1(C)C
- inhibition [1]: > 99%
- IC50 [2]: 332 nM

Structure (SMILES): CC(C)CNC(=O)[C@H]1N(C(=O)[C@@H](O)[C@H](Cc2ccccc2)NC(=O)[C@@H](NC(=O)[C@@H](NC(=O)CC(C)C)c2ccccc2)C(C)(C)C)CSC1(C)C
- inhibition [1]: > 99%
- IC50 [2]: 102 nM

Structure (SMILES): CC(C)CNC(=O)[C@H]1N(C(=O)[C@@H](O)[C@H](Cc2ccccc2)NC(=O)[C@@H](NC(=O)[C@@H](NC(=O)C2CCCCC2)c2ccccc2)C(C)(C)C)CSC1(C)C
- inhibition [1]: > 99%
- IC50 [2]: 98.2 nM
